Experimental data from ChEMBL document CHEMBL1157556, “Synthesis and biological screening of a combinatorial library of beta-chlorovinyl chalcones as anticancer, anti-inflammatory and antimicrobial agents” (Bioorg Med Chem, 2010).
Converted amounts (≈) assume the structure as drawn.

What was measured:
THP-1 [1] = test: Antiinflammatory activity in human THP1 cells assessed as inhibition of LPS-induced IL6 release at 1 uM after 24 hrs by ELISA; format: functional; conditions: THP-1, 24 h
Method in brief: (§1)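 THP-1 cells grown in RPMI 1640 with 10% FBS, penicillin and streptomycin, then PMA-differentiated. Compounds in 0.5% DMSO preincubated 30 min at 37 °C before LPS (E. coli 0127:B8) stimulation. TNF-α and IL-6 release measured by kit per the manufacturer (BD Biosciences). Percent inhibition calculated relative to control. Dexamethasone 1 µM as reference.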

THP-1 [2] = test: Cytotoxicity against human THP1 cells assessed as CCK8 release at 1 uM after 24 hrs by ELISA; format: cell-based; conditions: thp-1, 24 h
Method in brief: (§2)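 Same THP-1 cytokine-assay cells, with compounds in 0.5% DMSO and LPS stimulation, were scored in parallel for cytotoxicity by CCK-8.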

THP-1 [3] = test: Antiinflammatory activity in human THP1 cells assessed as inhibition of LPS-induced TNFalpha release at 1 uM after 24 hrs by ELISA; format: functional; conditions: THP-1, 24 h; method in brief: as §1
PANC-1 [4] = test: Anticancer activity against human PANC1 cells at 500 nM after 48 hrs by propidium iodide fluorescence assay; format: functional
Method in brief: (§3)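 Propidium iodide DNA-fluorescence assay. Seeding 3000–7500 cells/well, 24 h recovery at 37 °C in 5% CO₂. Compounds in 0.1% DMSO added to triplicate wells at 10 µM. Flavopiridol 700 nM and gemcitabine 500 nM as reference inhibitors. Plates frozen at −80 °C for 24 h, thawed to room temperature, fluorescence read at excitation 530 nm and emission 620 nm. Percent cytotoxicity calculated.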

ACHN [5] = test: Anticancer activity against human ACHN cells at 500 nM after 48 hrs by propidium iodide fluorescence assay; format: functional; method in brief: as §3
HCT-116 [6] = test: Anticancer activity against human HCT116 cells at 500 nM after 48 hrs by propidium iodide fluorescence assay; format: functional; method in brief: as §3
Calu-1 [7] = test: Anticancer activity against human Calu1 cells at 500 nM after 48 hrs by propidium iodide fluorescence assay; format: functional; method in brief: as §3
NCI-H460 [8] = test: Anticancer activity against human H460 cells at 500 nM after 48 hrs by propidium iodide fluorescence assay; format: functional; method in brief: as §3
Escherichia coli [9] = test: Antibacterial activity against Escherichia coli MTCC 1650 after 24 hrs; format: functional; conditions: MTCC 1650, 24 h
Method in brief: (§4)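 Agar well diffusion on Mueller Hinton agar seeded with 0.1 mL of a 10⁵ cfu/mL suspension in 0.85% saline. Compounds dissolved in DMSO, final concentrations 25–250 µg/mL, 0.1 mL loaded per 6 mm well. DMSO (1%) control; tetracycline (10 µg/mL) reference. Duplicate plates incubated 24 h at 37 °C. Inhibition zone read in mm. MIC taken as lowest concentration giving complete growth inhibition.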

Staphylococcus aureus [10] = test: Antibacterial activity against Staphylococcus aureus MTCC 96 at 50 ug/ml after 24 hrs agar diffusion method; format: functional; conditions: MTCC 96, 24 h, read-out: IZ; method in brief: as §4
Calu-1 [11] = test: Anticancer activity against human Calu1 cells at 10 uM after 48 hrs by propidium iodide fluorescence assay; format: functional; method in brief: as §3
Bacillus subtilis [12] = test: Antibacterial activity against Bacillus subtilis MTCC 1789 after 24 hrs; format: functional; conditions: MTCC 1789, 24 h; method in brief: as §4
Klebsiella pneumoniae [13] = test: Antibacterial activity against Klebsiella pneumoniae NCIM 2957 after 24 hrs; format: functional; conditions: NCIM 2957, 24 h; method in brief: as §4
THP-1 [14] = test: Cytotoxicity against human THP1 cells assessed as CCK8 release at 10 uM after 24 hrs by ELISA; format: cell-based; conditions: thp-1, 24 h; method in brief: as §2
Proteus vulgaris [15] = test: Antibacterial activity against Proteus vulgaris MTCC 1771 at 50 ug/ml after 24 hrs agar diffusion method; format: functional; conditions: MTCC 1771, 24 h, read-out: IZ; method in brief: as §4
THP-1 [16] = test: Antiinflammatory activity in human THP1 cells assessed as inhibition of LPS-induced IL6 release at 10 uM after 24 hrs by ELISA; format: functional; conditions: THP-1, 24 h; method in brief: as §1
Escherichia coli [17] = test: Antibacterial activity against Escherichia coli MTCC 1650 at 50 ug/ml after 24 hrs agar diffusion method; format: functional; conditions: MTCC 1650, 24 h, read-out: IZ; method in brief: as §4
HCT-116 [18] = test: Anticancer activity against human HCT116 cells at 10 uM after 48 hrs by propidium iodide fluorescence assay; format: functional; method in brief: as §3
Bacillus subtilis [19] = test: Antibacterial activity against Bacillus subtilis MTCC 1789 at 50 ug/ml after 24 hrs agar diffusion method; format: functional; conditions: MTCC 1789, 24 h, read-out: IZ; method in brief: as §4
Staphylococcus aureus [20] = test: Antibacterial activity against Staphylococcus aureus MTCC 96 after 24 hrs; format: functional; conditions: MTCC 96, 24 h; method in brief: as §4
Candida albicans = test: Antifungal activity against Candida albicans MTCC 227 at 100 ug/ml after 48 hrs agar diffusion method; format: functional; conditions: MTCC 227, 48 h, read-out: IZ
Method in brief: (§5)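 Fungal spore suspensions in sterile distilled water adjusted to 10⁶ cfu/mL; 0.1 mL spread on Sabouraud dextrose agar. Wells of 6 mm filled with 0.1 mL compound dilution in DMSO. DMSO (1%) control; nystatin (30 µg/mL) reference. Duplicate plates incubated at 28 °C for 48 h. Activity read as inhibition zone diameter in mm.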

Klebsiella pneumoniae [21] = test: Antibacterial activity against Klebsiella pneumoniae NCIM 2957 at 50 ug/ml after 24 hrs agar diffusion method; format: functional; conditions: NCIM 2957, 24 h, read-out: IZ; method in brief: as §4
THP-1 [22] = test: Antiinflammatory activity in human THP1 cells assessed as inhibition of LPS-induced TNFalpha release at 10 uM after 24 hrs by ELISA; format: functional; conditions: THP-1, 24 h; method in brief: as §1
PANC-1 [23] = test: Anticancer activity against human PANC1 cells at 10 uM after 48 hrs by propidium iodide fluorescence assay; format: functional; method in brief: as §3
NCI-H460 [24] = test: Anticancer activity against human H460 cells at 10 uM after 48 hrs by propidium iodide fluorescence assay; format: functional; method in brief: as §3
Proteus vulgaris [25] = test: Antibacterial activity against Proteus vulgaris MTCC 1771 after 24 hrs; format: functional; conditions: MTCC 1771, 24 h; method in brief: as §4
Penicillium chrysogenum = test: Antifungal activity against Penicillium chrysogenum MTCC 1996 at 100 ug/ml after 48 hrs agar diffusion method; format: functional; conditions: MTCC 1996, 48 h, read-out: IZ; method in brief: as §5
Aspergillus niger = test: Antifungal activity against Aspergillus niger MTCC 1781 at 100 ug/ml after 48 hrs agar diffusion method; format: functional; conditions: MTCC 1781, 48 h, read-out: IZ; method in brief: as §5
ACHN [26] = test: Anticancer activity against human ACHN cells at 10 uM after 48 hrs by propidium iodide fluorescence assay; format: functional; method in brief: as §3
Aspergillus flavus = test: Antifungal activity against Aspergillus flavus MTCC 2501 at 100 ug/ml after 48 hrs agar diffusion method; format: functional; conditions: MTCC 2501, 48 h, read-out: IZ; method in brief: as §5
Trichoderma viride = test: Antifungal activity against Trichoderma viride MTCC 167 at 100 ug/ml after 48 hrs agar diffusion method; format: functional; conditions: MTCC 167, 48 h, read-out: IZ; method in brief: as §5
HCT-116 [27] = test: Anticancer activity against human HCT116 cells at 700 nM after 48 hrs by propidium iodide fluorescence assay; format: functional; method in brief: as §3
ACHN [28] = test: Anticancer activity against human ACHN cells at 700 nM after 48 hrs by propidium iodide fluorescence assay; format: functional; method in brief: as §3
PANC-1 [29] = test: Anticancer activity against human PANC1 cells at 700 nM after 48 hrs by propidium iodide fluorescence assay; format: functional; method in brief: as §3
NCI-H460 [30] = test: Anticancer activity against human H460 cells at 700 nM after 48 hrs by propidium iodide fluorescence assay; format: functional; method in brief: as §3
Calu-1 [31] = test: Anticancer activity against human Calu1 cells at 700 nM after 48 hrs by propidium iodide fluorescence assay; format: functional; method in brief: as §3

MIC (Escherichia coli [9]) [µg/mL] | MIC (Bacillus subtilis [12]) [µg/mL] | MIC (Klebsiella pneumoniae [13]) [µg/mL] | MIC (Staphylococcus aureus [20]) [µg/mL] | MIC (Proteus vulgaris [25]) [µg/mL] | Structure (SMILES) | zone of inhibition at 50 µg/mL (Staphylococcus aureus [10]) [mm] | Activity (Calu-1 [11]) [%] | Activity (THP-1 [14]) [%] | zone of inhibition at 50 µg/mL (Proteus vulgaris [15]) [mm] | inhibition at 10 µM (THP-1 [16]) [%] | zone of inhibition at 50 µg/mL (Escherichia coli [17]) [mm] | Activity (HCT-116 [18]) [%] | zone of inhibition at 50 µg/mL (Bacillus subtilis [19]) [mm] | zone of inhibition at 100 µg/mL (Candida albicans) [mm] | zone of inhibition at 50 µg/mL (Klebsiella pneumoniae [21]) [mm] | inhibition at 10 µM (THP-1 [22]) [%] | Activity (PANC-1 [23]) [%] | Activity (NCI-H460 [24]) [%] | zone of inhibition at 100 µg/mL (Penicillium chrysogenum) [mm] | zone of inhibition at 100 µg/mL (Aspergillus niger) [mm] | other results
 |  |  |  |  | C[C@@H]1C[C@H]2[C@@H]3CCC4=CC(=O)C=C[C@]4(C)[C@@]3(F)[C@@H](O)C[C@]2(C)[C@@]1(O)C(=O)CO [DEXAMETHASONE] |  |  |  |  |  |  |  |  |  |  |  |  |  |  |  | inhibition at 1 µM (THP-1 [1]): 84%; Activity (THP-1 [2]): 0%; inhibition at 1 µM (THP-1 [3]): 73%
 |  |  |  |  | Nc1ccn([C@@H]2O[C@H](CO)[C@@H](O)C2(F)F)c(=O)n1 [GEMCITABINE] |  |  |  |  |  |  |  |  |  |  |  |  |  |  |  | Activity (PANC-1 [4]): 71%; Activity (ACHN [5]): 70%; Activity (HCT-116 [6]): 76%; Activity (Calu-1 [7]): 70%; Activity (NCI-H460 [8]): 68%
50 (≈ 139 µM) | 50 (≈ 139 µM) | 50 (≈ 139 µM) | 50 (≈ 139 µM) | 50 (≈ 139 µM) | COc1ccc(/C(Cl)=C/C=C/C(=O)c2ccc(OC)cc2OC)cc1 | 12 | 31 | 0 | 15 | 49 | 14 | 31 | 20 | 8 | 12 | 0 | 31 | 33 | 12 | 15 | Activity (ACHN [26]): 33%; zone of inhibition at 100 µg/mL (Aspergillus flavus): 12 mm; zone of inhibition at 100 µg/mL (Trichoderma viride): 14 mm
50 (≈ 158 µM) | 50 (≈ 158 µM) | 50 (≈ 158 µM) | 50 (≈ 158 µM) | 50 (≈ 158 µM) | COc1ccc(C(=O)/C=C/C=C(\Cl)c2ccc(F)cc2)cc1 | 16 | 0 | 2 | 16 | 6 | 11 | 0 | 15 | 8 | 15 | 0 | 1 | 14 | 15 | 8 | Activity (ACHN [26]): 17%; zone of inhibition at 100 µg/mL (Aspergillus flavus): 15 mm; zone of inhibition at 100 µg/mL (Trichoderma viride): 14 mm
 |  |  |  |  | CN1CC[C@H](c2c(O)cc(O)c3c(=O)cc(-c4ccccc4Cl)oc23)[C@H](O)C1 [ALVOCIDIB] |  |  |  |  |  |  |  |  |  |  |  |  |  |  |  | Activity (HCT-116 [27]): 71%; Activity (ACHN [28]): 68%; Activity (PANC-1 [29]): 75%; Activity (NCI-H460 [30]): 84%; Activity (Calu-1 [31]): 68%
